Laboratory results: ChEMBL document CHEMBL3272012, “5-(Tetradecyloxy)-2-furancarboxylic acid and related hypolipidemic fatty acid-like alkyloxyarylcarboxylic acids” (J Med Chem, 1977)
Values belong to the compound of their own block, whether it stands above or below them.

What was measured:
Rattus norvegicus [1] = assay: Hypolipidemic activity in Wistar rat assessed as reduction in plasma triglyceride level at 407 umol/kg/day administered through diet for 4 days; format: functional; conditions: 96 h
Rattus norvegicus [2] = assay: Hypolipidemic activity in Wistar rat assessed as reduction in plasma triglyceride level at 511 umol/kg/day administered through diet for 10 days; format: functional; conditions: 240 h
Rattus norvegicus [3] = assay: Hypolipidemic activity in Wistar rat assessed as reduction in plasma triglyceride level at 275 umol/kg/day administered through diet for 10 days; format: functional; conditions: 240 h
Method in brief: (§1)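 Young male Wistar rats, 170-190 g initial weight, six per group, fed drug mixed thoroughly into Purina Lab Chow ad libitum for the stated days; daily dose calculated from food consumption and body weight. Bled by cardiac puncture at end; plasma cholesterol and triglycerides by automated procedures, expressed as percent reduction versus simultaneous untreated controls; Student's t test.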

Rattus norvegicus [4] = assay: Hypolipidemic activity in Wistar rat assessed as reduction in plasma triglyceride level at 149 umol/kg/day administered through diet for 10 days; format: functional; conditions: 240 h, read-out: INH; method in brief: as §1
Rattus norvegicus [5] = assay: Hypolipidemic activity in Wistar rat assessed as reduction in plasma cholesterol level at 407 umol/kg/day administered through diet for 4 days; format: functional; conditions: 96 h
Method in brief: (§2)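 Young male Wistar rats, 170-190 g at start, in groups of six, given compound mixed into Purina Lab Chow ad libitum for 4 or 10 days as stated. Daily dose was calculated from food consumption and body weight. Plasma was taken by cardiac puncture at the end and cholesterol measured by automated procedure. Results are % reduction versus a concurrent untreated control group, with Student's t test.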

Rattus norvegicus [6] = assay: Hypolipidemic activity in Wistar rat assessed as reduction in plasma cholesterol level at 511 umol/kg/day administered through diet for 10 days; format: functional; conditions: 240 h
Method in brief: (§3)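 Young male Wistar rats, 170-190 g initial weight, groups of six, given compound mixed thoroughly into Purina Lab Chow ad libitum for 4 or 10 days as stated. Daily dose calculated from food consumption and body weight. Bled by cardiac puncture at end of treatment; plasma cholesterol measured by automated procedure. Expressed as percent reduction versus simultaneous untreated control group; Student's t test.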

Rattus norvegicus [7] = assay: Hypolipidemic activity in Wistar rat assessed as reduction in plasma cholesterol level at 275 umol/kg/day administered through diet for 10 days; format: functional; conditions: 240 h; method in brief: as §2
Rattus norvegicus [8] = assay: Hypolipidemic activity in Wistar rat assessed as reduction in plasma cholesterol level at 149 umol/kg/day administered through diet for 10 days; format: functional; conditions: 240 h; method in brief: as §2
Rattus norvegicus [9] = assay: Increase in cholesterol level in Wistar rat liver at 407 umol/kg/day administered through diet for 4 days; format: ADME, organism-based; conditions: in vivo, po, 96 h
Rattus norvegicus [10] = assay: Increase in cholesterol level in Wistar rat liver at 511 umol/kg/day administered through diet for 10 days; format: ADME, organism-based; conditions: in vivo, po, 240 h
Rattus norvegicus [11] = assay: Increase in cholesterol level in Wistar rat liver at 275 umol/kg/day administered through diet for 10 days; format: ADME, organism-based; conditions: in vivo, po, 240 h
Rattus norvegicus [12] = assay: Increase in cholesterol level in Wistar rat liver at 149 umol/kg/day administered through diet for 10 days; format: ADME, organism-based; conditions: in vivo, po, 240 h
Rattus norvegicus [13] = assay: Increase in liver weight in Wistar rat at 407 umol/kg/day administered through diet for 4 days; format: ADME, organism-based; conditions: in vivo, po, 96 h
Rattus norvegicus [14] = assay: Increase in liver weight in Wistar rat at 511 umol/kg/day administered through diet for 10 days; format: ADME, organism-based; conditions: in vivo, po, 240 h
Rattus norvegicus [15] = assay: Increase in liver weight in Wistar rat at 275 umol/kg/day administered through diet for 10 days; format: ADME, organism-based; conditions: in vivo, po, 240 h
Rattus norvegicus [16] = assay: Increase in liver weight in Wistar rat at 149 umol/kg/day administered through diet for 10 days; format: ADME, organism-based; conditions: in vivo, po, 240 h
Rattus norvegicus [17] = assay: Hypolipidemic activity in Wistar rat assessed as reduction in plasma triglyceride level at 439 umol/kg/day administered through diet for 10 days; format: functional; conditions: 240 h
Method in brief: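 Young male Wistar rats (initial weight 170-190 g), groups of six, fed compound mixed into Purina Lab Chow ad libitum for 4 or 10 days; daily dose calculated from food consumption and body weight. Bled by cardiac puncture; plasma cholesterol and triglycerides by automated procedures; percent reduction versus simultaneous untreated controls, Student's t test.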

Rattus norvegicus [18] = assay: Hypolipidemic activity in Wistar rat assessed as reduction in plasma cholesterol level at 439 umol/kg/day administered through diet for 10 days; format: functional; conditions: 240 h; method in brief: as §3
Rattus norvegicus [19] = assay: Hypolipidemic activity in Wistar rat assessed as reduction in plasma triglyceride level at 461 umol/kg/day administered through diet for 4 days; format: functional; conditions: 96 h
Rattus norvegicus [20] = assay: Hypolipidemic activity in Wistar rat assessed as reduction in plasma triglyceride level at 392 umol/kg/day administered through diet for 10 days; format: functional; conditions: 240 h
Method in brief: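 Young male Wistar rats (170-190 g initial weight), groups of six, fed test compound mixed into Purina Lab Chow ad libitum; daily dose calculated from food consumption and body weight. Bled by cardiac puncture at end of treatment; plasma triglycerides measured by automated procedure. Results given as percent reduction versus a simultaneous untreated control group, with significance by Student's t test.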

Rattus norvegicus [21] = assay: Hypolipidemic activity in Wistar rat assessed as reduction in plasma cholesterol level at 461 umol/kg/day administered through diet for 4 days; format: functional; conditions: 96 h; method in brief: as §3
Rattus norvegicus [22] = assay: Hypolipidemic activity in Wistar rat assessed as reduction in plasma cholesterol level at 392 umol/kg/day administered through diet for 10 days; format: functional; conditions: 240 h; method in brief: as §2
Rattus norvegicus [23] = assay: Increase in liver weight in Wistar rat at 439 umol/kg/day administered through diet for 10 days; format: ADME, organism-based; conditions: in vivo, po, 240 h
Method in brief: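 Male Wistar rats (170-190 g initial), groups of six, dosed via diet ad libitum for 4 or 10 days, daily dose from food consumption. Liver wet weight measured, expressed as g/100 g final body weight, compared with untreated controls run simultaneously.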

Rattus norvegicus [24] = assay: Increase in cholesterol level in Wistar rat liver at 461 umol/kg/day administered through diet for 4 days; format: ADME, organism-based; conditions: in vivo, po, 96 h
Rattus norvegicus [25] = assay: Increase in cholesterol level in Wistar rat liver at 392 umol/kg/day administered through diet for 10 days; format: ADME, organism-based; conditions: in vivo, po, 240 h
Rattus norvegicus [26] = assay: Increase in cholesterol level in Wistar rat liver at 439 umol/kg/day administered through diet for 10 days; format: ADME, organism-based; conditions: in vivo, po, 240 h
Rattus norvegicus [27] = assay: Increase in liver weight in Wistar rat at 461 umol/kg/day administered through diet for 4 days; format: ADME, organism-based; conditions: in vivo, po, 96 h
Rattus norvegicus [28] = assay: Increase in liver weight in Wistar rat at 392 umol/kg/day administered through diet for 10 days; format: ADME, organism-based; conditions: in vivo, po, 240 h
Rattus norvegicus [29] = assay: Hypolipidemic activity in Wistar rat assessed as reduction in plasma triglyceride level at 470 umol/kg/day administered through diet for 4 days; format: functional; conditions: 96 h
Rattus norvegicus [30] = assay: Hypolipidemic activity in Wistar rat assessed as reduction in plasma triglyceride level at 428 umol/kg/day administered through diet for 10 days; format: functional; conditions: 240 h
Rattus norvegicus [31] = assay: Hypolipidemic activity in Wistar rat assessed as reduction in plasma cholesterol level at 470 umol/kg/day administered through diet for 4 days; format: functional; conditions: 96 h; method in brief: as §3
Rattus norvegicus [32] = assay: Hypolipidemic activity in Wistar rat assessed as reduction in plasma cholesterol level at 428 umol/kg/day administered through diet for 10 days; format: functional; conditions: 240 h; method in brief: as §3
Rattus norvegicus [33] = assay: Increase in cholesterol level in Wistar rat liver at 470 umol/kg/day administered through diet for 4 days; format: ADME, organism-based; conditions: in vivo, po, 96 h
Rattus norvegicus [34] = assay: Increase in liver weight in Wistar rat at 470 umol/kg/day administered through diet for 4 days; format: ADME, organism-based; conditions: in vivo, po, 96 h
Rattus norvegicus [35] = assay: Hypolipidemic activity in Wistar rat assessed as reduction in plasma triglyceride level at 462 umol/kg/day administered through diet for 10 days; format: functional; conditions: 240 h
Rattus norvegicus [36] = assay: Hypolipidemic activity in Wistar rat assessed as reduction in plasma triglyceride level at 453 umol/kg/day administered through diet for 4 days; format: functional; conditions: 96 h
Rattus norvegicus [37] = assay: Hypolipidemic activity in Wistar rat assessed as reduction in plasma cholesterol level at 462 umol/kg/day administered through diet for 10 days; format: functional; conditions: 240 h; method in brief: as §3
Rattus norvegicus [38] = assay: Hypolipidemic activity in Wistar rat assessed as reduction in plasma cholesterol level at 453 umol/kg/day administered through diet for 4 days; format: functional; conditions: 96 h; method in brief: as §3
Rattus norvegicus [39] = assay: Increase in cholesterol level in Wistar rat liver at 462 umol/kg/day administered through diet for 10 days; format: ADME, organism-based; conditions: in vivo, po, 240 h
Rattus norvegicus [40] = assay: Increase in liver weight in Wistar rat at 462 umol/kg/day administered through diet for 10 days; format: ADME, organism-based; conditions: in vivo, po, 240 h
Rattus norvegicus [41] = assay: Increase in liver weight in Wistar rat at 453 umol/kg/day administered through diet for 4 days; format: ADME, organism-based; conditions: in vivo, po, 96 h

Activity (Rattus norvegicus [9]): 1% | Activity (Rattus norvegicus [10]): 2% | Activity (Rattus norvegicus [11]): 4% | Activity (Rattus norvegicus [12]): 7% | Activity (Rattus norvegicus [13]): 14% | Activity (Rattus norvegicus [14]): 19% | Activity (Rattus norvegicus [15]): 20% | Activity (Rattus norvegicus [16]): 7%
Compound: CCCCCCCCCCCCCCOc1ccc(C(=O)O)cc1
inhibition in vivo at 407 µmol/kg (Rattus norvegicus [1]): 39% | inhibition in vivo at 511 µmol/kg (Rattus norvegicus [2]): 36% | inhibition in vivo at 275 µmol/kg (Rattus norvegicus [3]): 46% | inhibition in vivo at 149 µmol/kg (Rattus norvegicus [4]): 49% | inhibition in vivo at 407 µmol/kg (Rattus norvegicus [5]): 31% | inhibition in vivo at 511 µmol/kg (Rattus norvegicus [6]): 24% | inhibition in vivo at 275 µmol/kg (Rattus norvegicus [7]): 33% | inhibition in vivo at 149 µmol/kg (Rattus norvegicus [8]): 16%

Activity (Rattus norvegicus [23]): 10% | Activity (Rattus norvegicus [24]): 20% | Activity (Rattus norvegicus [25]): 0% | Activity (Rattus norvegicus [26]): 3% | Activity (Rattus norvegicus [27]): 16% | Activity (Rattus norvegicus [28]): 2%
Compound: CCCCCCCCCCCCCCOc1ccc(C(=O)OCC)cc1
inhibition in vivo at 439 µmol/kg (Rattus norvegicus [17]): 54% | inhibition in vivo at 439 µmol/kg (Rattus norvegicus [18]): 24% | inhibition in vivo at 461 µmol/kg (Rattus norvegicus [19]): 42% | inhibition in vivo at 392 µmol/kg (Rattus norvegicus [20]): 61% | inhibition in vivo at 461 µmol/kg (Rattus norvegicus [21]): 23% | inhibition in vivo at 392 µmol/kg (Rattus norvegicus [22]): 33%

Activity (Rattus norvegicus [33]): 22% | Activity (Rattus norvegicus [34]): 22%
Compound: CCCCCCCCCCCCOc1ccc(C(=O)O)cc1
inhibition in vivo at 470 µmol/kg (Rattus norvegicus [29]): 58% | inhibition in vivo at 428 µmol/kg (Rattus norvegicus [30]): 31% | inhibition in vivo at 470 µmol/kg (Rattus norvegicus [31]): 33% | inhibition in vivo at 428 µmol/kg (Rattus norvegicus [32]): 16%

Activity (Rattus norvegicus [39]): 12% | Activity (Rattus norvegicus [40]): 0% | Activity (Rattus norvegicus [41]): 0%
Compound: CCCCCCCCCCCCCCOc1cccc(C(=O)OC)c1
inhibition in vivo at 462 µmol/kg (Rattus norvegicus [35]): 59% | inhibition in vivo at 453 µmol/kg (Rattus norvegicus [36]): 51% | inhibition in vivo at 462 µmol/kg (Rattus norvegicus [37]): 24% | inhibition in vivo at 453 µmol/kg (Rattus norvegicus [38]): 0%
